# Laboratory results reported in ChEMBL document CHEMBL3758120, “Synthesis and Mechanism Studies of 1,3-Benzoazolyl Substituted Pyrrolo[2,3-b]pyrazine Derivatives as Nonintercalative Topoisomerase II Catalytic Inhibitors” (J Med Chem, 2016).
# pIC50: −log10 of the molar value. The source made the active and inactive calls. The calls are words filed in the database; no cut-off is given here.
# Assays:
# [1] = molecular target: T1, DNA topoisomerase 2-alpha (Homo sapiens, UniProt P11388); details: HL-60, 5 uM
# HL-60 = experiment: Induction of apoptosis in human HL60 cells assessed as dead cells at 0.25 uM after 24 hrs by annexin V-FITC/propidium iodide staining-based flow cytometric analysis (reference value: 0.12%); assay type: functional
# [2] = molecular target: T1, DNA topoisomerase 2-alpha; details: HL-60, 5 uM; remark: listed apart in the source
# Calf thymus DNA = experiment: Binding affinity to calf thymus DNA by UV-visible spectrophotometric analysis; assay type: nucleic-acid assay; details: Bos taurus
# In short: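 Compound fixed at 5 μM in DPBS pH 7.4 with 1% DMSO, titrated with CT-DNA (0–25 μM; concentration from A260, ε 13 200 M(bp)⁻¹cm⁻¹; A260/280 1.8–1.9). After 20 min equilibration at room temperature, absorption spectra recorded over 300–500 nm.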
# [3] = molecular target: T1, DNA topoisomerase 2-alpha; experiment: Inhibition of purified human topoisomerase 2-mediated relaxation of supercoiled pBR322 DNA at 50 uM incubated for 30 mins in presence of 4 mM ATP by agarose gel electrophoresis
# In short: (§1)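 Reactions contained 0.2 μg supercoiled pBR322 in 50 mM Tris-HCl pH 8.0, 150 mM NaCl, 10 mM MgCl2, 0.5 mM DTT, 30 μg/ml BSA, normally 2 mM ATP (1, 2 or 4 mM in ATP-competition runs). Started with 1 U human Topo II, 30 min at 37 °C, stopped with sarcosyl buffer, run on 1% agarose 1.5 h at 75 V, gel-stained and imaged under UV.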
# Escherichia coli = experiment: Binding affinity to Escherichia coli pBR322 DNA assessed as intercalation of pBR322 DNA at 0.1 to 100 uM by fluorescence based ethidium bromide displacement assay
# In short: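 Increasing concentrations added to 20 nM pBR322 plasmid with 2.5 μM ethidium bromide in 10 mM HEPES pH 7.9, 100 mM KCl, 5 mM MgCl2, 0.1 mM EDTA. Fluorescence emission spectra recorded (excitation 510 nm, emission max 595 nm) at each concentration; mAMSA used as intercalating reference.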
# [4] = molecular target: T1, DNA topoisomerase 2-alpha; experiment: Inhibition of purified human topoisomerase 2-mediated relaxation of supercoiled pBR322 DNA at 50 uM incubated for 30 mins in presence of 1 mM ATP by agarose gel electrophoresis
# In short: as §1
# T1 sequence (P11388 whole entry): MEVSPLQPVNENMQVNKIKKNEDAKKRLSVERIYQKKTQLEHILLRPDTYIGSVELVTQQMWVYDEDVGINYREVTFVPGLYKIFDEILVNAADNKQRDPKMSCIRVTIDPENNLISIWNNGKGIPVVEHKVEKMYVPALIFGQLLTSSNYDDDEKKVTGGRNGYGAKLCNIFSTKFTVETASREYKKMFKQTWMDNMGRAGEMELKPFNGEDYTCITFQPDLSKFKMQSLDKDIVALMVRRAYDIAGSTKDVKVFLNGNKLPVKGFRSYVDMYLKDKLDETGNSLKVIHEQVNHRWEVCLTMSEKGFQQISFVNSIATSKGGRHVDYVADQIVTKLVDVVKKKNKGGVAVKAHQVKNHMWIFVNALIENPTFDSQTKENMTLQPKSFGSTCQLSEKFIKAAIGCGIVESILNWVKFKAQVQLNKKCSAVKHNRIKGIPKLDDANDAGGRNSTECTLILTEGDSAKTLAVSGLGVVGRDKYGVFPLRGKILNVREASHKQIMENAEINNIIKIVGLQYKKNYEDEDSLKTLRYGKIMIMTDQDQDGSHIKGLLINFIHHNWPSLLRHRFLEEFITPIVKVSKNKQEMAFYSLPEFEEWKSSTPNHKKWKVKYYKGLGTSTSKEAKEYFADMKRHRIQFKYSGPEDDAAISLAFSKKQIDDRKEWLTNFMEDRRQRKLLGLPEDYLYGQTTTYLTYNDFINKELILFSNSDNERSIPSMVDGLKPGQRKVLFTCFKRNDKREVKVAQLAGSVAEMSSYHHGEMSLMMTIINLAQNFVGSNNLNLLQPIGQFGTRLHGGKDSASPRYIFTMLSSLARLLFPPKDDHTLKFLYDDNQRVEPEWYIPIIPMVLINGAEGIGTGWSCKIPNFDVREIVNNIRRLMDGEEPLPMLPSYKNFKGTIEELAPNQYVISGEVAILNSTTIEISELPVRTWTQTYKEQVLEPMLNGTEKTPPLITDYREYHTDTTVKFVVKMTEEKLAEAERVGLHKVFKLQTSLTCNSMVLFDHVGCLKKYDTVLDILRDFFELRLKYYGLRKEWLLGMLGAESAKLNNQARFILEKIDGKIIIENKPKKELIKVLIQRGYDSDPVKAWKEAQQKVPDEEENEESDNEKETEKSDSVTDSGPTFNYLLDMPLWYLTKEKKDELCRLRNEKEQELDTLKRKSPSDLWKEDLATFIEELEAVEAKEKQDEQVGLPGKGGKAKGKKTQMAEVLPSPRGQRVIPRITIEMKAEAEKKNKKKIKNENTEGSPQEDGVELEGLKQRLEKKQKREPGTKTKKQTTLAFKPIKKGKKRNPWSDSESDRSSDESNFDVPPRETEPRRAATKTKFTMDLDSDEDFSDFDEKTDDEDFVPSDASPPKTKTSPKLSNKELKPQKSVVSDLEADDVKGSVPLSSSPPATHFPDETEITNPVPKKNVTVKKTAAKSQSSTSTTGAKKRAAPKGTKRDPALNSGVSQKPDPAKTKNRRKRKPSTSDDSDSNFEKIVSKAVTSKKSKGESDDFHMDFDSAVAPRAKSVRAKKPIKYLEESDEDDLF
SMILES,inhibition [1],Activity (HL-60) [%],inhibition [2],Kb (Calf thymus DNA) [×10⁵ /M],pIC50 [3],inhibition (Escherichia coli),pIC50 [4]
CN(C)CCCCn1c(N)c(-c2nc3ccccc3[nH]2)c2nc(C#N)c(C#N)nc21,Active,0.03,inactive,2.8,4.78,inactive,6.05
CCN(CC)CCCCn1c(N)c(-c2nc3ccccc3[nH]2)c2nc(C#N)c(C#N)nc21,,0.07,,,,,
